Test results published in ChEMBL document CHEMBL1821556, “Structure-activity relationships of antitubercular nitroimidazoles. 3. Exploration of the linker and lipophilic tail of ((s)-2-nitro-6,7-dihydro-5H-imidazo[2,1-b][1,3]oxazin-6-yl)-(4-trifluoromethoxybenzyl)amine (6-amino PA-824)” (J Med Chem, 2011).
In brackets after ≈: the same amount, converted by molar mass.

Tests used:
[1] = tested on: Mycobacterium tuberculosis; assay: Bactericidal activity against Mycobacterium tuberculosis assessed as minimum concentration required for anaerobicidal activity; format: functional
Summary of the method: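 Minimum anaerobicidal concentration (μM) against non-replicating Mtb. Run multiple times in two independent laboratories, with discrepant results repeated until concordant. Values are averages of multiple measurements ± SD.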

[2] = tested on: Mycobacterium tuberculosis; assay: Antitubercular activity against Mycobacterium tuberculosis; format: functional
Summary of the method: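 Whole-cell assay against replicating Mtb, scored as MIC99 in μM. Run multiple times in two independent laboratories, with discrepant results repeated until concordant. Values are averages of multiple measurements ± SD.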

Liver [3] = assay: Half life in mouse liver microsome at 5 mg/kg, iv after 24 hrs by LC/MS/MS analysis; format: ADME; details: microsomes
Liver [4] = assay: Intrinsic clearance in mouse liver microsome at 5 mg/kg, iv after 24 hrs by LC/MS/MS analysis; format: ADME; details: microsomes
[5] = Solubility of the compound at pH 6.8; format: physicochemical; details: buffer
[6] = Elimination half life in mouse at 5 mg/kg, iv by LC/MS/MS analysis; format: ADME, organism-based; set-up: dose 5 mg/kg, route intravenous; details: in vivo, read-out: beta t1/2 (converted)
Summary of the method: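 Single intravenous dose of 5mg/kg, using the supernatant of a centrifuged formulation. Blood was sampled at time points from 1min to 24h after dosing. Plasma was extracted and analysed by LC/MS/MS. Pharmacokinetic parameters, including elimination half-life, came from non-compartmental analysis.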

O=C(c1ccc(Cl)cc1)N(Cc1ccc(OC(F)(F)F)cc1)[C@@H]1COc2nc([N+](=O)[O-])cn2C1
Activity [1]: 7.8 µM | MIC99 [2]: 1.3 µM (≈ 0.646 µg/mL)

O=CN(Cc1ccc(OC(F)(F)F)cc1)[C@@H]1COc2nc([N+](=O)[O-])cn2C1
Activity [1]: 12.5 µM | MIC99 [2]: 0.79 µM (≈ 0.305 µg/mL)

CC(=O)N(Cc1ccc(OC(F)(F)F)cc1)[C@@H]1COc2nc([N+](=O)[O-])cn2C1
Activity [1]: >50 µM | MIC99 [2]: 50 µM (≈ 20 µg/mL)

O=C(c1ccccc1)N(Cc1ccc(OC(F)(F)F)cc1)[C@@H]1COc2nc([N+](=O)[O-])cn2C1
Activity [1]: >50 µM | MIC99 [2]: 8.8 µM (≈ 4.07 µg/mL)

O=C(c1ccccc1Cl)N(Cc1ccc(OC(F)(F)F)cc1)[C@@H]1COc2nc([N+](=O)[O-])cn2C1
Activity [1]: >50 µM | MIC99 [2]: 5.6 µM (≈ 2.78 µg/mL)

O=C(c1cccc(Cl)c1)N(Cc1ccc(OC(F)(F)F)cc1)[C@@H]1COc2nc([N+](=O)[O-])cn2C1
Activity [1]: 21 µM | MIC99 [2]: 7.5 µM (≈ 3.73 µg/mL)

CN(Cc1ccc(OC(F)(F)F)cc1)[C@@H]1COc2nc([N+](=O)[O-])cn2C1
Activity [1]: 2.5 µM | t1/2 (Liver [3]): 11 min | CL (Liver [4]): 124.9 µL/min/mg | solubility [5]: 10 µg/mL (≈ 26.9 µM) | MIC99 [2]: 0.15 µM (≈ 0.0558 µg/mL)

CCCN(Cc1ccc(OC(F)(F)F)cc1)[C@@H]1COc2nc([N+](=O)[O-])cn2C1
Activity [1]: 3.8 µM | t1/2 (Liver [3]): 3.4 min | CL (Liver [4]): 407 µL/min/mg | solubility [5]: < 2 µg/mL | MIC99 [2]: 0.11 µM (≈ 0.044 µg/mL)

CC(C)N(Cc1ccc(OC(F)(F)F)cc1)[C@@H]1COc2nc([N+](=O)[O-])cn2C1
Activity [1]: 11 µM | t1/2 (Liver [3]): 3.2 min | CL (Liver [4]): 433 µL/min/mg | solubility [5]: < 2 µg/mL | MIC99 [2]: 0.34 µM (≈ 0.136 µg/mL)

CCNC(=O)N(Cc1ccc(OC(F)(F)F)cc1)[C@@H]1COc2nc([N+](=O)[O-])cn2C1
Activity [1]: 69 µM | MIC99 [2]: 17 µM (≈ 7.3 µg/mL)

O=[N+]([O-])c1cn2c(n1)OC[C@@H](NCc1ccc(OC(F)(F)F)cc1OCc1ccccc1)C2
Activity [1]: 7.5 µM | MIC99 [2]: 0.24 µM (≈ 0.111 µg/mL)

COc1cc(OC(F)(F)F)ccc1CN[C@@H]1COc2nc([N+](=O)[O-])cn2C1
Activity [1]: 5.2 µM | MIC99 [2]: 0.23 µM (≈ 0.0893 µg/mL)

O=[N+]([O-])c1cn2c(n1)OC[C@@H](NCc1ccc(OC(F)(F)F)cc1Oc1ccccc1)C2
Activity [1]: 4.4 µM | t1/2 (Liver [3]): 6.4 min | CL (Liver [4]): 216.6 µL/min/mg | solubility [5]: 3 µg/mL (≈ 6.66 µM) | MIC99 [2]: 0.06 µM (≈ 0.027 µg/mL)

O=[N+]([O-])c1cn2c(n1)OC[C@@H](NCc1ccc(OC(F)(F)F)cc1OCC1CC1)C2
Activity [1]: 4.2 µM | t1/2 (Liver [3]): 1.6 min | CL (Liver [4]): 866.3 µL/min/mg | solubility [5]: 6 µg/mL (≈ 14 µM) | MIC99 [2]: 0.1 µM (≈ 0.0428 µg/mL)

O=[N+]([O-])c1cn2c(n1)OC[C@@H](NCc1ccc(OC(F)(F)F)cc1OC1CC1)C2
Activity [1]: 2 µM | t1/2 (Liver [3]): 9.2 min | CL (Liver [4]): 150.7 µL/min/mg | solubility [5]: 11 µg/mL (≈ 26.5 µM) | MIC99 [2]: 0.06 µM (≈ 0.0249 µg/mL)

O=[N+]([O-])c1cn2c(n1)OC[C@@H](NCc1ccc(OC(F)(F)F)cc1O)C2
Activity [1]: 4.4 µM | t1/2 (Liver [3]): 14.3 min | CL (Liver [4]): 96.9 µL/min/mg | solubility [5]: 25 µg/mL (≈ 66.8 µM) | MIC99 [2]: 0.09 µM (≈ 0.0337 µg/mL)

O=[N+]([O-])c1cn2c(n1)OC[C@@H](NCc1ccc(OC(F)(F)F)cc1F)C2
Activity [1]: 2.5 µM | t1/2 (Liver [3]): 14.5 min | CL (Liver [4]): 95.6 µL/min/mg | solubility [5]: 72 µg/mL (≈ 191 µM) | MIC99 [2]: 0.12 µM (≈ 0.0452 µg/mL)

O=[N+]([O-])c1cn2c(n1)OC[C@@H](NCc1ccc(OC(F)(F)F)cc1Cl)C2
Activity [1]: 2.1 µM | t1/2 (Liver [3]): 19.9 min | CL (Liver [4]): 69.7 µL/min/mg | solubility [5]: 30 µg/mL (≈ 76.4 µM) | MIC99 [2]: 0.13 µM (≈ 0.0511 µg/mL)

O=[N+]([O-])c1cn2c(n1)OC[C@@H](NCc1ccc(OC(F)(F)F)cc1Br)C2
Activity [1]: 2 µM | MIC99 [2]: 0.09 µM (≈ 0.0393 µg/mL)

O=[N+]([O-])c1cn2c(n1)OC[C@@H](NCc1ccc(OC(F)(F)F)cc1N1CCCCC1)C2
Activity [1]: 11 µM | MIC99 [2]: 0.21 µM (≈ 0.0927 µg/mL)

O=[N+]([O-])c1cn2c(n1)OC[C@@H](NCc1ccc(OC(F)(F)F)cc1N1CCOCC1)C2
Activity [1]: 10 µM | MIC99 [2]: 0.15 µM (≈ 0.0665 µg/mL)

CN1CCN(c2cc(OC(F)(F)F)ccc2CN[C@@H]2COc3nc([N+](=O)[O-])cn3C2)CC1
Activity [1]: 33 µM | MIC99 [2]: 2.2 µM (≈ 1 µg/mL)

O=[N+]([O-])c1cn2c(n1)OC[C@@H](NCc1ccc(OC(F)(F)F)c(F)c1)C2
Activity [1]: 4.2 µM | t1/2 (Liver [3]): 23.6 min | CL (Liver [4]): 58.7 µL/min/mg | MIC99 [2]: 0.12 µM (≈ 0.0452 µg/mL)

O=[N+]([O-])c1cn2c(n1)OC[C@@H](OCc1ccc(OC(F)(F)F)c(F)c1)C2
Activity [1]: 7.5 µM | MIC99 [2]: 0.17 µM (≈ 0.0641 µg/mL)

O=[N+]([O-])c1cn2c(n1)OC[C@@H](NCc1ccc(OC(F)(F)F)c(Cl)c1)C2
Activity [1]: 4.2 µM | t1/2 (Liver [3]): 13.4 min | half-life [6]: 258 min | CL (Liver [4]): 103.4 µL/min/mg | MIC99 [2]: 0.12 µM (≈ 0.0471 µg/mL)

COc1cc(CN[C@@H]2COc3nc([N+](=O)[O-])cn3C2)ccc1OC(F)(F)F
Activity [1]: 2.1 µM | MIC99 [2]: 0.07 µM (≈ 0.0272 µg/mL)

COc1cc(CO[C@@H]2COc3nc([N+](=O)[O-])cn3C2)ccc1OC(F)(F)F
Activity [1]: 4.2 µM | MIC99 [2]: 0.13 µM (≈ 0.0506 µg/mL)

O=[N+]([O-])c1cn2c(n1)OC[C@@H](OCc1ccc(OC(F)(F)F)c(O)c1)C2
Activity [1]: 8.3 µM | MIC99 [2]: 0.14 µM (≈ 0.0525 µg/mL)

O=[N+]([O-])c1cn2c(n1)OC[C@@H](NCc1ccc(OC(F)(F)F)c(Oc3ccccc3)c1)C2
Activity [1]: 3.9 µM | t1/2 (Liver [3]): 9.3 min | CL (Liver [4]): 149 µL/min/mg | solubility ([5]; read-out: solubility): < 2 µg/mL | MIC99 [2]: 0.14 µM (≈ 0.0631 µg/mL)

COC(=O)c1cc(CN[C@@H]2COc3nc([N+](=O)[O-])cn3C2)ccc1OC(F)(F)F
Activity [1]: 11 µM | MIC99 [2]: 0.14 µM (≈ 0.0583 µg/mL)

O=[N+]([O-])c1cn2c(n1)OC[C@@H](NCc1ccc(OC(F)(F)F)c(N3CCOCC3)c1)C2
Activity [1]: 7 µM | MIC99 [2]: 0.15 µM (≈ 0.0665 µg/mL)

CN1CCN(c2cc(CN[C@@H]3COc4nc([N+](=O)[O-])cn4C3)ccc2OC(F)(F)F)CC1
Activity [1]: 7.8 µM | MIC99 [2]: 0.17 µM (≈ 0.0776 µg/mL)

O=[N+]([O-])c1cn2c(n1)OC[C@@H](NCc1ccc(OC(F)(F)F)cc1)C2
Activity [1]: 14 µM | MIC99 [2]: 0.36 µM (≈ 0.129 µg/mL)

O=[N+]([O-])c1cn2c(n1)OC[C@@H](NC(c1ccc(OC(F)(F)F)cc1)c1ncco1)C2 (mixture of isomers)
Activity [1]: 7.8 µM | MIC99 [2]: 0.4 µM

CC(N[C@@H]1COc2nc([N+](=O)[O-])cn2C1)c1ccc(OC(F)(F)F)cc1 (mixture of isomers)
Activity [1]: 5.6 µM | MIC99 [2]: 0.44 µM

O=[N+]([O-])c1cn2c(n1)OC[C@@H](NC(c1ccc(OC(F)(F)F)cc1)c1ncc[nH]1)C2 (mixture of isomers)
Activity [1]: 17 µM | MIC99 [2]: 0.52 µM

CCC(N[C@@H]1COc2nc([N+](=O)[O-])cn2C1)c1ccc(OC(F)(F)F)cc1 (mixture of isomers)
Activity [1]: 3.1 µM | MIC99 [2]: 0.36 µM

CCCC(N[C@@H]1COc2nc([N+](=O)[O-])cn2C1)c1ccc(OC(F)(F)F)cc1 (mixture of isomers)
Activity [1]: 3.8 µM | MIC99 [2]: 0.27 µM

CCCCC(N[C@@H]1COc2nc([N+](=O)[O-])cn2C1)c1ccc(OC(F)(F)F)cc1 (mixture of isomers)
Activity [1]: 4.4 µM | MIC99 [2]: 0.15 µM

NC(=O)C(N[C@@H]1COc2nc([N+](=O)[O-])cn2C1)c1ccc(OC(F)(F)F)cc1 (mixture of isomers)
Activity [1]: 30 µM | MIC99 [2]: 0.41 µM

O=[N+]([O-])c1cn2c(n1)OC[C@@H](NC(CO)c1ccc(OC(F)(F)F)cc1)C2 (mixture of isomers)
Activity [1]: 11 µM | MIC99 [2]: 0.3 µM

O=[N+]([O-])c1cn2c(n1)OC[C@@H](NC(CCO)c1ccc(OC(F)(F)F)cc1)C2 (mixture of isomers)
Activity [1]: 23 µM | MIC99 [2]: 0.13 µM

O=[N+]([O-])c1cn2c(n1)OC[C@@H](OCc1ccc(OC(F)(F)F)cc1)C2 [PRETOMANID]
Activity [1]: 8.8 µM | MIC99 [2]: 0.63 µM (≈ 0.226 µg/mL)
